For five compounds, cholesterol efflux relative to neutral control results are on record in PubChem BioAssay AID588818 (Broad Institute, 2011).

Molecules are shown by their SMILES.

In this experiment the test system is ldlA[mSR-BI] cells, [3H]cholesterol efflux to HDL. Kind of experiment: SR-BI cellular [3H]cholesterol release modulation – ldlA[mSR-BI] cells, powder samples, mechanism study for SR-BI HDL uptake inhibitor project, late-stage follow-up (AID 588818). As to conditions: at 1 µM; hits give low values. An outline of the steps: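 Times: 24-h 1% FAF-BSA equilibration, 1-h compound preincubation, 2-h HDL exposure; Assay system: ldlA[mSR-BI] cells carrying a [3H]cholesterol label; Detection: liquid scintillation counting of [3H]cholesterol in medium and cells; Probe or stimulus: HDL as cholesterol acceptor, 100 µg/mL final.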

Regarding `CCC(=O)N1CCc2cc(-c3csc(NC(=O)c4ccco4)n3)ccc21`, the cholesterol efflux relative to neutral control is 11.5%. In the case of `COc1ccc(-c2nnn(CC(=O)N(C3CCCCC3)C(C)C(=O)NC3CCCC3)n2)cc1OC` (stereo not given), the cholesterol efflux relative to neutral control was 13.1%. `O=C(Nc1ccc(-c2nc3cc(NC(=O)c4ccccc4[N+](=O)[O-])ccc3o2)cc1)c1ccccc1[N+](=O)[O-]`: the cholesterol efflux relative to neutral control was 5.29%. As for `CCOC(=O)N1CCC(NC(=O)c2ccc3c(c2)N(Cc2ccc(F)cc2)CCS3)CC1`, the figure is 14.1%. As for `O=C(Nc1ccc(-c2nc3cc(NC(=O)c4ccc(NC(=O)c5cccc6ccccc56)cc4)ccc3[nH]2)cc1)c1ccc(NC(=O)c2cccc3ccccc23)cc1`, the figure is 10.3%.
